# Measured values reported in ChEMBL document CHEMBL3870320, “Yakushinamides, Polyoxygenated Fatty Acid Amides That Inhibit HDACs and SIRTs, from the Marine Sponge Theonella swinhoei” (J Nat Prod, 2016).
# Columns and labels:
# [1] = target: T1, NAD-dependent protein deacetylase sirtuin-2 (Homo sapiens) (UniProt Q8IXJ6); assay: Inhibition of recombinant human GST-tagged SIRT2 catalytic domain using Ac-RHKK(Ac)-MCA assessed as formation of amino methyl coumarin from Ac-RHKK(Ac)-MCA and NAD measured after 60 mins by fluorescence analysis
# T1 sequence (whole entry): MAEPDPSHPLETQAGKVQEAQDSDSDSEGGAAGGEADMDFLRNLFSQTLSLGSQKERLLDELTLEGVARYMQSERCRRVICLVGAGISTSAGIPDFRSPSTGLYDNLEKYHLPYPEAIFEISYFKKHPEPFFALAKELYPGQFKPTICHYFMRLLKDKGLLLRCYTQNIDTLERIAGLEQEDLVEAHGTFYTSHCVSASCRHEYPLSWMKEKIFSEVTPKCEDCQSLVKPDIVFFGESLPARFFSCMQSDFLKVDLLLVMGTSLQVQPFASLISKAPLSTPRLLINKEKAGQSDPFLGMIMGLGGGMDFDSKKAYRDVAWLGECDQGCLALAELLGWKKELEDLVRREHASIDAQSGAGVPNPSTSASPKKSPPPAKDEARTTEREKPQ
# Method in brief: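 Recombinant GST-fused SIRT2 catalytic domain with 100 μM Ac-RHKK(Ac)-MCA and NAD (final 1 mM) in 50 mM Tris-HCl pH 9.0, 4 mM MgCl2, 0.2 mM DTT, 60 min at 37 °C. Trypsin (final 20 mg/mL) then added for 15 min at 37 °C. Released aminomethylcoumarin fluorescence read at ex 370/em 460 nm.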
# [2] = target: Histone deacetylase 1 (Homo sapiens) (UniProt Q13547); assay: Inhibition of human FLAG-tagged HDAC1 expressed in human 293T cells assessed as formation of amino methyl coumarin from Ac-KGLGK(Ac)-MCA measured after 30 mins by fluorescence analysis; type: cell-based
# [3] = target: Histone deacetylase 4 (Homo sapiens) (UniProt P56524); assay: Inhibition of human FLAG-tagged HDAC4 expressed in human 293T cells assessed as formation of amino methyl coumarin from Ac-KGLGK(Ac)-MCA measured after 30 mins by fluorescence analysis; type: cell-based
# [4] = target: T2, Protein deacetylase HDAC6 (Homo sapiens) (UniProt Q9UBN7); assay: Inhibition of human FLAG-tagged HDAC6 expressed in human 293T cells assessed as formation of amino methyl coumarin from Ac-KGLGK(Ac)-MCA measured after 30 mins by fluorescence analysis; type: cell-based
# T2 sequence (whole entry): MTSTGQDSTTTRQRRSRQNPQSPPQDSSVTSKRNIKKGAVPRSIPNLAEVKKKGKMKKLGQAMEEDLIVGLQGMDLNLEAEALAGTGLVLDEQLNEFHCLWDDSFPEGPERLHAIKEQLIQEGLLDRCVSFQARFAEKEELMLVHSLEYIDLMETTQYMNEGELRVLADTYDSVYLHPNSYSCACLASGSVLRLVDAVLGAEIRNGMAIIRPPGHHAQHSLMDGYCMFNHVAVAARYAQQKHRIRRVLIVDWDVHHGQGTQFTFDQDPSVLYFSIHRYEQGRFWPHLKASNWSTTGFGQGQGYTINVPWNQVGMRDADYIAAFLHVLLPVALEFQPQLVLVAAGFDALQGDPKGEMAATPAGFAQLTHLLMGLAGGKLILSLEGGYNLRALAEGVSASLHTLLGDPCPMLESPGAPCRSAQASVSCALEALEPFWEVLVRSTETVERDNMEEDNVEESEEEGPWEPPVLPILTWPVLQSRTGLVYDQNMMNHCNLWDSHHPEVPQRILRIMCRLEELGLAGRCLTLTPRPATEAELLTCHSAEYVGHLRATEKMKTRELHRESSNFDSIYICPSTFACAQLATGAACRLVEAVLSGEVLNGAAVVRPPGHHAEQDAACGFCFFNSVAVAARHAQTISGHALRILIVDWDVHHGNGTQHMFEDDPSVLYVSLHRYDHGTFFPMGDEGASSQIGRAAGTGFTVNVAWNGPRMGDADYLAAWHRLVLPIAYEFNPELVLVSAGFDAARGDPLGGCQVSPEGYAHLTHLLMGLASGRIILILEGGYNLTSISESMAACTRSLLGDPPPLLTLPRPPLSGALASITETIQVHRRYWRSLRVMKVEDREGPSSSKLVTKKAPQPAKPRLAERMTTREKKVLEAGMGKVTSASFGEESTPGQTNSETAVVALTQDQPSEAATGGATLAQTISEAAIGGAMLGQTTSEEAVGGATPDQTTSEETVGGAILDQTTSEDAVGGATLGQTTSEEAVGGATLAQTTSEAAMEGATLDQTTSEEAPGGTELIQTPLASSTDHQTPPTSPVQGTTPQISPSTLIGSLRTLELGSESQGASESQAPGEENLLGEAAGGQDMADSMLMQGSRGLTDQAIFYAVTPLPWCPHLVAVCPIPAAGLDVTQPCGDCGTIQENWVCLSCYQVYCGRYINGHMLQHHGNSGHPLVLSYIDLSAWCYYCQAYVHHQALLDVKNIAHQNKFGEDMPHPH
# [5] = target: T3, NAD-dependent protein deacetylase sirtuin-1 (Homo sapiens) (UniProt Q96EB6); assay: Inhibition of recombinant human SIRT1 expressed in Escherichia coli BL21 (DE3) assessed as formation of amino methyl coumarin from Ac-RHKK(Ac)-MCA and NAD measured after 60 mins by fluorescence analysis
# T3 sequence (whole entry): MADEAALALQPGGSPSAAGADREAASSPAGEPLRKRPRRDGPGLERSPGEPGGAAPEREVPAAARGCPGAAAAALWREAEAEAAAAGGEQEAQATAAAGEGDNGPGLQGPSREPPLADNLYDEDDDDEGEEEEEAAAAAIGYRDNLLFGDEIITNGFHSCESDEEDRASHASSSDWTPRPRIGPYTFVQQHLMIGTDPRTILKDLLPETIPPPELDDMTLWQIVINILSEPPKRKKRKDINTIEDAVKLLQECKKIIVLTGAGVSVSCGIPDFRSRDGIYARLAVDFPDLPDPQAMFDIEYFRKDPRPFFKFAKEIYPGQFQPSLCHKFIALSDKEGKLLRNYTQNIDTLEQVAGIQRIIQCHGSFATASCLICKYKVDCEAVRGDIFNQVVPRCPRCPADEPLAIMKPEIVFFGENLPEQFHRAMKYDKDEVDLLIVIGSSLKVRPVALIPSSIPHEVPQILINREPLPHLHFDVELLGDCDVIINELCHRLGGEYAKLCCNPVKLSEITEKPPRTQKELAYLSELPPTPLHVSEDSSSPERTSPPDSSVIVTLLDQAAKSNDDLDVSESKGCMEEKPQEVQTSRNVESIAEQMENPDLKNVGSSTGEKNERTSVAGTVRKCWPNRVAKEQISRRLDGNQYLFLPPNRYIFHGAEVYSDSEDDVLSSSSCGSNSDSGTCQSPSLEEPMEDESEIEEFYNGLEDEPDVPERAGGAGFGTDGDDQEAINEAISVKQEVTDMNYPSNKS
# Method in brief: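 SIRT1 was expressed from pCold TF in E. coli BL21 (DE3) with 0.3 mM IPTG at 16 °C for 24 h, and the (His)6 protein was purified by nickel affinity then anion exchange. Assay used 100 μM Ac-RHKK(Ac)-MCA and 1 mM NAD (final) in Tris-HCl pH 9.0 buffer for 60 min at 37 °C. Trypsin was added for 15 min, and fluorescence was read at ex 370/em 460 nm.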
# [6] = target: T4, NAD-dependent protein deacetylase sirtuin-3, mitochondrial (Homo sapiens) (UniProt Q9NTG7); assay: Inhibition of recombinant human His-tagged SIRT3 (118 to 399 residues) expressed in Escherichia coli BL21 (DE3) assessed as formation of amino methyl coumarin from Ac-VSTPVK(Ac)-MCA and NAD measured after 60 mins by fluorescence analysis
# T4 sequence (whole entry): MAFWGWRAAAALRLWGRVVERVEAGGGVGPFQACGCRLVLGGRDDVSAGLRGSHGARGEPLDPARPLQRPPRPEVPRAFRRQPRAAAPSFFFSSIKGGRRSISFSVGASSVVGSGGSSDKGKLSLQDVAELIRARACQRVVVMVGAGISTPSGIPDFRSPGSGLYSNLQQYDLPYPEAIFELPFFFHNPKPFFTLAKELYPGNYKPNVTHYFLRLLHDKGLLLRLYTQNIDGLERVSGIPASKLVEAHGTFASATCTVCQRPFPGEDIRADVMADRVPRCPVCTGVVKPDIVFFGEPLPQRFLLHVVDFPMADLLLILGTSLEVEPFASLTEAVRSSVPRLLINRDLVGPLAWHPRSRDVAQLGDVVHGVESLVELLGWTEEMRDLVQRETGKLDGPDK
# Method in brief: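 His-tagged recombinant SIRT3 incubated with 100 μM Ac-VSTPVK(Ac)-MCA and NAD (final 1 mM) in 50 mM Tris-HCl pH 9.0, 4 mM MgCl2, 0.2 mM DTT for 60 min at 37 °C. Trypsin (final 20 mg/mL) was added and the mixture held 15 min more at 37 °C. Fluorescence of freed aminomethylcoumarin measured at ex 370/em 460 nm.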
# Chain of Histone deacetylase 4 (Homo sapiens) (P56524 whole entry): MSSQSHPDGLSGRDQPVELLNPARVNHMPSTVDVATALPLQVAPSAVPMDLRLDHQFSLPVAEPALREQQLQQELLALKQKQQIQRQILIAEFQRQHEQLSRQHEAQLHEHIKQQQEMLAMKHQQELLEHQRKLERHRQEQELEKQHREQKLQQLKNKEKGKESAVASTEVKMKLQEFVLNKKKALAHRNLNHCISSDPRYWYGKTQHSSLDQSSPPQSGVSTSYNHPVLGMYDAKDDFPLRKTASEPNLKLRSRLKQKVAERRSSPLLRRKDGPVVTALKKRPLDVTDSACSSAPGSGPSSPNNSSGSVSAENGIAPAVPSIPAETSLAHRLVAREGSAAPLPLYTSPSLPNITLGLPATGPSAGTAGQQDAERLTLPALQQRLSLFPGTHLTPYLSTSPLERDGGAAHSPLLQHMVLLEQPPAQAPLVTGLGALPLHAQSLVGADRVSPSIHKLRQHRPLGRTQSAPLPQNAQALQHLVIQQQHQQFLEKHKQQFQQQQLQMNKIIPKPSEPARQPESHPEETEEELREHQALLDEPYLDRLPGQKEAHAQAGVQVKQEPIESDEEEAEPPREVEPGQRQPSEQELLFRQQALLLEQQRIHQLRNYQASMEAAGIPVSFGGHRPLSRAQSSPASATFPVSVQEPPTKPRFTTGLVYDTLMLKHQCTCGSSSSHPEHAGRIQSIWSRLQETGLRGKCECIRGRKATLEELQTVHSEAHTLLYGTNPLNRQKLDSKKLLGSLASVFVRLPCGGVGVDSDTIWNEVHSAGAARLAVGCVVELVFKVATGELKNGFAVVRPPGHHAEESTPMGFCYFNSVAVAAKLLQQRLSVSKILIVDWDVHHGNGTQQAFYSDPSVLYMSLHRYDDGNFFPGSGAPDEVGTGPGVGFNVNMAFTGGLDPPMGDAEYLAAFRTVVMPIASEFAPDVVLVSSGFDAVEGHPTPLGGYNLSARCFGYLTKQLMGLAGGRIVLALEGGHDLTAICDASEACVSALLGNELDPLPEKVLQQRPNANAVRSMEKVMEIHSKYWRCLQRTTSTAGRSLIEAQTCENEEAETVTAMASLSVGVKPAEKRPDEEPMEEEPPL
# Chain of Histone deacetylase 1 (Homo sapiens) (Q13547 whole entry): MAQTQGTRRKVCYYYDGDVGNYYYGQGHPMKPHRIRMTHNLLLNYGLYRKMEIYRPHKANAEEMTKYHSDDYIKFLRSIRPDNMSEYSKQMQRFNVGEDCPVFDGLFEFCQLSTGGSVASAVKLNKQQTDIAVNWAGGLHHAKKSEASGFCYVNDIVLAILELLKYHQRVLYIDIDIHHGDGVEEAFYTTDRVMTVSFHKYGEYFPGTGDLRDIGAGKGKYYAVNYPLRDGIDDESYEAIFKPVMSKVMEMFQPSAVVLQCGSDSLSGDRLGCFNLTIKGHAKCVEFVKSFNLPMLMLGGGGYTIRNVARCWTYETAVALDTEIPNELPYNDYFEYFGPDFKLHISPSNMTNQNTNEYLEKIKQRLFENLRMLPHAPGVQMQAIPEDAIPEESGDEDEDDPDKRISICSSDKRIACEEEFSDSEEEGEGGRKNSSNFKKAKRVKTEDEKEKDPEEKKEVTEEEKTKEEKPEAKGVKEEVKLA
IC50 [1] [µM],IC50 [2] [µM],IC50 [3] [µM],IC50 [4] [µM],IC50 [5] [µM],IC50 [6] [µM],Compound
> 200,26,> 200,> 200,16,79,CCCCCCC[C@@H](C)C[C@@H](O)CCCCCCC[C@@H](CCCC[C@@H](OC(C)=O)[C@@H](OC(C)=O)[C@H](CCCCCCC(=O)N1CCC[C@H]1C(=O)OC)OC(C)=O)OS(=O)(=O)O
150,29,75,52,34,78,CCCCCC[C@@H](C)[C@@H](CCCCCCCC(O)CCCC[C@@H](OC(C)=O)[C@@H](OC(C)=O)[C@H](CCCCCCC(=O)N1CCC[C@H]1C(=O)OC)OC(C)=O)OS(=O)(=O)O (some centres not stated)
